Assay results: PMC11537069 (Structure (London, England : 1993), 2020)

Tests used:
[1] = biological target: T1, HERC2ZZ (Homo sapiens, UniProt O95714); experiment: NMR titration; assay type: binding; details: 0.1 mM 15N-labeled HERC2ZZ, 20 mM Tris pH 6.8, 100 mM NaCl, 298K
T1 sequence (O95714 2702-2755): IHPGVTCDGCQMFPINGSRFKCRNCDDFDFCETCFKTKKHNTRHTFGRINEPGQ
Procedure, shortened: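 Human HERC2ZZ (aa 2702-2755, plus an extra C-terminal Trp) was expressed in BL21(DE3) RIL in minimal medium with 15NH4Cl and 0.05 mM ZnCl2, induced with 0.2 mM IPTG for 20 h at 16 °C. The His8-SUMO tag was removed with Ulp1, followed by size exclusion. Sample also held 2-5 mM DTT and 10% D2O.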

[2] = system: HERC2ZZ D2709A; experiment: NMR titration; assay type: binding, human; details: 15N-labeled D2709A HERC2ZZ, 20 mM Tris pH 6.8, 100 mM NaCl, 298K; Figures 3G, 3H, S9

Molecule	CSPs in HERC2ZZ upon addition of free alanine amino acid ([1]; 50-fold excess of alanine, Figure S5)	exchange regime of CSPs in HERC2ZZ on the NMR timescale [1]	interaction with SUMO1 ligand upon D2709A substitution (NMR titration) [2]
C[C@H](N)C(=O)O [alanine, reference compound]	no CSPs		
SUMO1FL: full-length SUMO1 protein		intermediate exchange regime	abolished
